From ChEMBL document CHEMBL1121898, “Potential antiestrogens. Synthesis and evaluation of mammary tumor inhibiting activity of 1,2-dialkyl-1,2-bis(3'-hydroxyphenyl)ethanes” (1981)
Where “and” joins values, the source holds several entries; their conditions need not be identical. Equal values may be shown once. Calls of active or inactive are those of the source.

Experiments:
[1] = target: T1, Estrogen receptor (Mus musculus) (UniProt O08537+P19785); assay: Antiestrogenic activity in uterotrophic test in mice at 5 ug; assay type: functional
T1 sequence (O08537 whole entry, looked up): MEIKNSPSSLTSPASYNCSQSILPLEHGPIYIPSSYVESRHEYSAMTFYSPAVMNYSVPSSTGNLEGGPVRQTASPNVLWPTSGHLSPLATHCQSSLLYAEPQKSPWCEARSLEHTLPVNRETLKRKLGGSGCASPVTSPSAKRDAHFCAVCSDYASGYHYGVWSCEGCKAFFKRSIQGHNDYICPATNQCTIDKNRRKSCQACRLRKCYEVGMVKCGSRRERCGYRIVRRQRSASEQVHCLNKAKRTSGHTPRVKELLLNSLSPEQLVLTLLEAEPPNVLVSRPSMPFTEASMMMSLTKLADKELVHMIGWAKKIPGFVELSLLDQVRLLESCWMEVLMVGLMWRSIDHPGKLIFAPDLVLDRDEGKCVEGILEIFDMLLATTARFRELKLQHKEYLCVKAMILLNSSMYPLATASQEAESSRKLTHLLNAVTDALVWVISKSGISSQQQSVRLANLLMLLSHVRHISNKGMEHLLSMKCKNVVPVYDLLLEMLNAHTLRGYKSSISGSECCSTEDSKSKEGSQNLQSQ
T1 sequence (P19785 whole entry, looked up): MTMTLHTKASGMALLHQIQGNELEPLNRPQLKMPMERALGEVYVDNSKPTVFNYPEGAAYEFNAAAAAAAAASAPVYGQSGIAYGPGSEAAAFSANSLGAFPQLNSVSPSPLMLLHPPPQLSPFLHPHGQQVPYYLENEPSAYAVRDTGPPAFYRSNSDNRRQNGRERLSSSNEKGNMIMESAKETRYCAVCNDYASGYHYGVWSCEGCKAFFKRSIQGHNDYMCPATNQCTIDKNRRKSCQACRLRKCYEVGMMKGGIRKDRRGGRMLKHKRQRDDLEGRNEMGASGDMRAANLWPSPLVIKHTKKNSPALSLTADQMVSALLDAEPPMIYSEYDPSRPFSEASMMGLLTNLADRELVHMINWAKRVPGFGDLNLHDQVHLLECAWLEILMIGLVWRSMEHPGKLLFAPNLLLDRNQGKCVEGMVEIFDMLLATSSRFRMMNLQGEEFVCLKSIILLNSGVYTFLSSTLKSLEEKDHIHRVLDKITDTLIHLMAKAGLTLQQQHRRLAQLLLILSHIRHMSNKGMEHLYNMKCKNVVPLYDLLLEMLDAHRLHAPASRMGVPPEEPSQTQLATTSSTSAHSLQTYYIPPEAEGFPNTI
In short: (§1)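 Immature female NMRI mice, 20 days old (14.5 ± 1.2 g), randomly grouped 10 per group. Each received a daily sc injection for 3 days of 0.1 mL olive oil solution containing test compound, together with estrone to stimulate uterine growth. Uteri were removed 24 h after the last injection and weighed. Results are reported as % inhibition of the estrone-stimulated uterine weight gain, mean ± SD.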

MCF7 [2] = assay: Inhibition of estrogen receptor positive MCF-7 cell proliferation as cell number after 10 days at 10e-9 M; assay type: functional, Homo sapiens
In short: (§2)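 MCF-7 cells were grown in McCoy's 5a medium with fetal bovine serum stripped by DCC (0.5 h, 45 °C). Compounds were dissolved in ethanol (final ≤0.5%) and diluted in complete medium. Cells were seeded at 5×10^4 cells/plate. On day 10, three replicate plates per group were counted by Coulter counter, three counts per plate. Percent T/C = test/control. In a retest, compounds were given at 10^-7 M with 17β-estradiol at 10^-7 or 10^-8 M.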

Rattus norvegicus [3] = organism: Rattus norvegicus; assay: Complete remission of DMBA-induced hormone-dependent mammary carcinoma tumors in rats at 9 mg; assay type: functional
In short: (§3)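 Female SD rats bearing DMBA-induced, hormone-dependent mammary adenocarcinoma, with at least one tumor >140 mm², were grouped in tens. Dosing was sc per kg body weight: a single dose daily Monday–Thursday and a double dose Friday. Ovariectomy served as the comparison arm. Complete remission was defined as a tumor no longer palpable. Body weight and tumor area changes were also recorded.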

Rattus norvegicus [4] = organism: Rattus norvegicus; assay: Final number of DMBA-induced hormone-dependent mammary carcinoma tumors in rats at 2.25 mg; assay type: functional
In short: (§4)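 Sprague-Dawley rats carrying DMBA-induced, hormone-dependent mammary adenocarcinoma, at least one tumor >140 mm², were placed in groups of ten. Compounds were given sc, with doses in mg/kg: a single daily dose Monday to Thursday and a double dose on Friday. Ovariectomy served as a comparator group. New tumors arising during the test were counted.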

Rattus norvegicus [5] = organism: Rattus norvegicus; assay: Partial remission of DMBA-induced hormone-dependent mammary carcinoma tumors in rats at 2.25 mg; assay type: functional
In short: (§5)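 DMBA-induced, hormone-dependent mammary adenocarcinoma in SD rats. Rats bearing at least one tumor >140 mm² were placed in groups of ten. Compound was given sc as a single dose (mg/kg) daily Monday–Thursday and a double dose on Friday. Tumors were counted at the start and as new tumors; responses were scored as complete remission (not palpable), partial remission (≥50% reduction), no change or progression. Tumor area and body weight were recorded as % change.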

Rattus norvegicus [6] = organism: Rattus norvegicus; assay: Progression of DMBA-induced hormone-dependent mammary carcinoma tumors in ovariectomised rats; assay type: functional
In short: (§6)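 DMBA-induced, hormone-dependent mammary adenocarcinoma in SD rats, with ovariectomy as the treatment. Rats bearing at least one tumor >140 mm² were placed in groups of ten. Tumors were counted at the start and as new tumors. Responses were scored as complete remission, partial remission (≥50% size reduction), no change or progression, with % change in tumor area and body weight.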

Rattus norvegicus [7] = organism: Rattus norvegicus; assay: Complete remission of DMBA-induced hormone-dependent mammary carcinoma tumors in rats at 2.25 mg; assay type: functional; in short: as §3
MCF7 [8] = assay: Inhibition of estrogen receptor positive MCF-7 cell proliferation as percent treated/control cell number after 10 days at 10e-6 M; assay type: functional, Homo sapiens; in short: as §2
[9] = target: T1, Estrogen receptor (Mus musculus); assay: Estrogenic activity in uterotrophic test in mice at 900 ug; assay type: functional
In short: (§7)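 Immature (20-day-old) female NMRI mice, 14.5 ± 1.2 g, randomized into groups of 10. Given the test compound sc daily for 3 days in 0.1 mL olive oil. Uteri removed 24 h after the last injection; uterine weight taken as the read-out, means ± SD. Dose in μg.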

MCF7 [10] = assay: Inhibition of estrogen receptor positive MCF-7 cell proliferation as cell number after 10 days at 10e-8 M; assay type: functional, Homo sapiens; in short: as §2
[11] = target: T1, Estrogen receptor (Mus musculus); assay: Estrogenic activity in uterotrophic test in mice at 300 ug; assay type: functional; in short: as §7
Mus musculus = organism: Mus musculus; assay: Vaginal cornification test in mice at 0 ug; predominant cellular component leucocytes (diestrus); assay type: functional, organism-based
In short: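 Female NMRI mice (~15 g) were ovariectomized; castration was confirmed at 10 days by leucocyte smears. Mice were primed with estradiol 3-benzoate 0.2 μg, and only responders showing estrus were kept. Groups of three received sc test compound in 0.1 mL olive oil daily for 3 days. Saline vaginal smears were taken 6, 24, 30, 48 and 54 h after the last dose and scored by Allen-Doisy.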

MCF7 [12] = assay: (§8) Inhibition of estrogen receptor positive MCF-7 cell proliferation as cell number after 10 days at 10e-7 M; assay type: functional, Homo sapiens; in short: as §2
MCF7 [13] = assay: Inhibition of estrogen receptor positive MCF-7 cell proliferation as percent treated/control cell number after 10 days at 10e-9 M; assay type: functional, Homo sapiens; in short: as §2
MCF7 [14] = assay: Inhibition of estrogen receptor positive MCF-7 cell proliferation as percent treated/control cell number after 10 days at 10e-7 M with 10e-7 M 17-beta-estradiol; assay type: functional, Homo sapiens; in short: as §2
MCF7 [15] = assay: as §8; assay type: functional, Homo sapiens; in short: as §2; remark: listed apart in the source
MCF7 [16] = assay: Inhibition of estrogen receptor positive MCF-7 cell proliferation as percent treated/control cell number after 10 days at 10e-7 M; assay type: functional, Homo sapiens; in short: as §2
MCF7 [17] = assay: Inhibition of estrogen receptor positive MCF-7 cell proliferation as percent treated/control cell number after 10 days at 10e-8 M; assay type: functional, Homo sapiens; in short: as §2
[18] = tested on: Estrogen receptor (Bos taurus); assay: Displacement of [3H]estradiol from calf estrogen receptor
MCF7 [19] = assay: Inhibition of estrogen receptor positive MCF-7 cell proliferation as cell number after 10 days at 10e-7 M and 10e-8 M 17-beta-estradiol; assay type: functional, Homo sapiens; in short: as §2
MCF7 [20] = assay: Inhibition of estrogen receptor positive MCF-7 cell proliferation as cell number after 10 days at 10e-6 M; assay type: functional, Homo sapiens; in short: as §2
[21] = target: T1, Estrogen receptor (Mus musculus); assay: Inhibitory activity in mouse uterine weight test at 0.1 ug; assay type: functional
In short: (§9)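 Antiuterotrophic (Dorfman) assay in immature 20-day-old female NMRI mice, groups of 10. Uterine growth was stimulated with estrone (0.1 μg) and the test compound was given alongside it, sc daily for 3 days in 0.1 mL olive oil. Uteri were taken 24 h after the last dose. Uterine weight is reported as means ± SD and inhibition as % of the estrone-stimulated response.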

MCF7 [22] = assay: Inhibition of estrogen receptor positive MCF-7 cell proliferation as percent treated/control cell number after 10 days at 10e-7 M and 10e-8 M 17-beta-estradiol; assay type: functional, Homo sapiens; in short: as §2
Rattus norvegicus [23] = organism: Rattus norvegicus; assay: Percent change in body weight DMBA-induced hormone-dependent mammary carcinoma tumors in ovariectomised rats after 7 days; assay type: functional; in short: as §6
Rattus norvegicus [24] = organism: Rattus norvegicus; assay: Complete remission of DMBA-induced hormone-dependent mammary carcinoma tumors in rats at 2 mg; assay type: functional; in short: as §3
[25] = target: T1, Estrogen receptor (Mus musculus); assay: Estrogenic activity in uterotrophic test in mice at 80 ug (experiment 2); assay type: functional; in short: as §7
[26] = target: T1, Estrogen receptor (Mus musculus); assay: Estrogenic activity in uterotrophic test in mice at 800 ug (experiment 2); assay type: functional; in short: as §7
[27] = target: T1, Estrogen receptor (Mus musculus); assay: Inhibitory activity in mouse uterine weight test at 50 ug (experiment 2); assay type: functional; in short: as §9
Rattus norvegicus [28] = organism: Rattus norvegicus; assay: Percent change in DMBA-induced hormone-dependent mammary carcinoma tumor area at 2 mg after 28 days; assay type: functional; in short: as §5
Rattus norvegicus [29] = organism: Rattus norvegicus; assay: Progression of DMBA-induced hormone-dependent mammary carcinoma tumors in rats at 2 mg; assay type: functional
[30] = target: T1, Estrogen receptor (Mus musculus); assay: Antiestrogenic activity in uterotrophic test in mice at 50 ug (experiment 2); assay type: functional; in short: as §1
Rattus norvegicus [31] = organism: Rattus norvegicus; assay: Final number of DMBA-induced hormone-dependent mammary carcinoma tumors in rats at 1 mg; assay type: functional; in short: as §4
Rattus norvegicus [32] = organism: Rattus norvegicus; assay: Initial tumor number of DMBA-induced hormone-dependent mammary carcinoma in rats at 4 mg; assay type: functional; in short: as §5

Ka [18] [M⁻¹]	Structure (SMILES)	Cell number (MCF7 [2])	T/C (MCF7 [8]) [%]	Cell number (MCF7 [10])	Activity (Mus musculus)	Cell number (MCF7 [12])	T/C (MCF7 [13]) [%]	T/C (MCF7 [14]) [%]	Cell number (MCF7 [15])	T/C (MCF7 [16])	T/C (MCF7 [17]) [%]	Cell number (MCF7 [19])	Cell number (MCF7 [20])	T/C (MCF7 [22]) [%]	also measured
9.1e+07	CCCC(c1cccc(O)c1)C(CCC)c1cccc(O)c1 (configuration not stated)	30700	53	34300	inactive	4300	71	84	29700	66% and 68%	78	6100	23300	93	Effect [1]: 30.4; Tumors (Rattus norvegicus [3]): 52%; No. of tumors (Rattus norvegicus [4]): 17; Tumors (Rattus norvegicus [5]): 8%; Tumors (Rattus norvegicus [6]): 0%; Tumors (Rattus norvegicus [7]): 25%; Effect [9]: 28.7; Effect [11]: 28.4; inhibition [21]: 5%; Change (Rattus norvegicus [23]): 3.6%
2e+08	CCC(c1cccc(O)c1)C(CC)c1cccc(O)c1 (stereo in doubt; 20)	32100	27	27900	inactive	4700	73	84	27700	70% and 63%	64	5100	11900	78	Tumors (Rattus norvegicus [24]): 19%; Effect [25]: 30.5; Effect [26]: 30.8; inhibition [27]: 47%; Change (Rattus norvegicus [28]): 11%; Tumors (Rattus norvegicus [29]): 21%; Effect [30]: 28.3; No. of tumors (Rattus norvegicus [31]): 37; No. of tumors (Rattus norvegicus [32]): 37
